Experimental data reported in ChEMBL document CHEMBL1152659, “Removal of the 20-methyl group from 2-methylene-19-nor-(20S)-1alpha,25-dihydroxyvitamin D(3) (2MD) selectively eliminates bone calcium mobilization activity” (Bioorg Med Chem, 2009).
pEC50, pKi: −log10 of the molar value.

How the values were obtained:
Vitamin D3 receptor [1] = biological target: T1, Vitamin D3 receptor (Rattus norvegicus, UniProt P13053); assay: Displacement of radiolabeled 1-alpha,25-(OH)2D3 from rat recombinant full length VDR
T1 sequence (P13053 whole entry): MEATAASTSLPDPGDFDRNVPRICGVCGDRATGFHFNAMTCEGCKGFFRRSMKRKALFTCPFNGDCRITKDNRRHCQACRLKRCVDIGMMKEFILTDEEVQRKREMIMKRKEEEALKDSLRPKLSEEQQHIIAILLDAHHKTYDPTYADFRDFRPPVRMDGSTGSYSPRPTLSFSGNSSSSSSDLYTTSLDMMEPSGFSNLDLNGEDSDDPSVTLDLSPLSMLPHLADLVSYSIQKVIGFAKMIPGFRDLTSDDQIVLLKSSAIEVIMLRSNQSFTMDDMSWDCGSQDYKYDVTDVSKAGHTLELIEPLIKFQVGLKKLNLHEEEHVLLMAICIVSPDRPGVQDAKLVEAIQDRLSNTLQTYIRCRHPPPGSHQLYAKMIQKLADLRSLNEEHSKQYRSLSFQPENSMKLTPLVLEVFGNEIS

Rattus norvegicus [2] = assay: Effect on bone calcium mobilization in weanling Sprague-Dawley rat assessed as serum calcium level at 2340 pmol/day, ip administered for 4 consecutive days measured 24 hrs after last dose; format: functional
Outline: (§1)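 Male weanling rats fed 0.47% Ca + AEK oil for 1 wk, then 0.02% Ca for 3 wk, then 0.47% Ca for 1 wk, then 0.02% Ca for 2 wk. Dosing during the final low-Ca week: four i.p. doses about 24 h apart. Serum Ca measured on blood from severed neck 24 h after the last dose; statistics applied.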

[3] = biological target: T2, Vitamin D3 receptor (Rattus norvegicus) (UniProt P13053); assay: Ratio of compound EC50 to [3H]1-alpha,25-(OH)2D3 EC50 for VDR in rat osteosarcoma cells by 24-hydroxylase gene transcriptional activation assay; format: cell-based
T2 sequence (whole entry): T1 sequence (P13053 whole entry)
Outline: (§2)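 Rat osteosarcoma cells stably transfected with a 24-hydroxylase gene reporter plasmid; luciferase read-out. EC50 from dose–response curves = concentration raising luciferase activity by 50%. Ratio = average of analog EC50 over 1α,25-(OH)2D3 EC50. Duplicates on at least two separate occasions.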

Rattus norvegicus [4] = assay: Effect on intestinal calcium transport in weanling Sprague-Dawley rat assessed as ratio of serosal to mucosal calcium level at 7020 pmol/day, ip administered for 4 consecutive days measured 24 hrs after last dose by everted gut sac method; format: functional
Outline: (§3)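 Same rats and regimen: low/normal Ca diet cycling, then four i.p. doses about 24 h apart during the final 0.02% Ca week. First 10 cm of intestine taken 24 h after the last dose; Ca transport measured by everted gut sac.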

Rattus norvegicus [5] = assay: Effect on bone calcium mobilization in weanling Sprague-Dawley rat assessed as serum calcium level at 780 pmol/day, ip administered for 4 consecutive days measured 24 hrs after last dose; format: functional; outline: as §1
Rattus norvegicus [6] = assay: Effect on intestinal calcium transport in weanling Sprague-Dawley rat assessed as ratio of serosal to mucosal calcium level at 260 pmol/day, ip administered for 4 consecutive days measured 24 hrs after last dose by everted gut sac method; format: functional; outline: as §3
Vitamin D3 receptor [7] = biological target: T1, Vitamin D3 receptor; assay: Activity at VDR in rat osteosarcoma cells assessed as induction of 24-hydroxylase reporter gene transcription by luciferase reporter gene assay; format: cell-based; outline: as §2
Rattus norvegicus [8] = assay: Effect on bone calcium mobilization in weanling Sprague-Dawley rat assessed as serum calcium level at 7020 pmol/day, ip administered for 4 consecutive days measured 24 hrs after last dose; format: functional; outline: as §1
HL-60 [9] = assay: Ratio of compound ED50 to [3H]1-alpha,25-(OH)2D3 ED50 for induction of differentiation of human HL60 promyelocytes into monocytes after 4 days by NBT reduction assay; format: functional
Rattus norvegicus [10] = assay: Effect on intestinal calcium transport in weanling Sprague-Dawley rat assessed as ratio of serosal to mucosal calcium level at 780 pmol/day, ip administered for 4 consecutive days measured 24 hrs after last dose by everted gut sac method; format: functional; outline: as §3
[11] = biological target: T2, Vitamin D3 receptor (Rattus norvegicus); assay: Ratio of compound Ki to [3H]1-alpha,25-(OH)2D3 Ki for rat recombinant full length VDR
HL-60 [12] = assay: Induction of differentiation of human HL60 promyelocytes into monocytes after 4 days by NBT reduction assay; format: functional, cell-based; conditions: HL-60, 96 h
Rattus norvegicus [13] = assay: Effect on bone calcium mobilization in weanling Sprague-Dawley rat assessed as serum calcium level at 260 pmol/day, ip administered for 4 consecutive days measured 24 hrs after last dose; format: functional; outline: as §1
Rattus norvegicus [14] = assay: Effect on intestinal calcium transport in weanling Sprague-Dawley rat assessed as ratio of serosal to mucosal calcium level at 2340 pmol/day, ip administered for 4 consecutive days measured 24 hrs after last dose by everted gut sac method; format: functional; outline: as §3
Rattus norvegicus [15] = assay: Effect on intestinal calcium transport in weanling Sprague-Dawley rat assessed as ratio of serosal to mucosal calcium level at 87 pmol/day, ip administered for 4 consecutive days measured 24 hrs after last dose by everted gut sac method; format: functional; outline: as §3
Rattus norvegicus [16] = assay: Effect on bone calcium mobilization in weanling Sprague-Dawley rat assessed as serum calcium level at 87 pmol/day, ip administered for 4 consecutive days measured 24 hrs after last dose; format: functional; outline: as §1

pKi (Vitamin D3 receptor [1])	Ratio EC50 [3]	pEC50 (Vitamin D3 receptor [7])	Ratio Ki [11]	pEC50 (HL-60 [12])	SMILES	Activity (Rattus norvegicus [2])	Ratio (Rattus norvegicus [4])	Activity (Rattus norvegicus [5])	Ratio (Rattus norvegicus [6])	Activity (Rattus norvegicus [8])	Ratio ED50 (HL-60 [9])	Ratio (Rattus norvegicus [10])	Activity (Rattus norvegicus [13])	Ratio (Rattus norvegicus [14])	Ratio (Rattus norvegicus [15])	Activity (Rattus norvegicus [16])
10.70	0.07	10.70	0.2	9.40	C=C1[C@H](O)CC(=C/C=C2\CCC[C@@H]3[C@@H]([C@@H](C)CCCC(C)(C)O)CC[C@@H]23)C[C@H]1O	7.8 mg/dL	14.5	6.6 mg/dL	8.4	8.7 mg/dL	0.2	10	5.7	8.5		
9.70	0.67	9.70	2	9.70	C=C1[C@H](O)CC(=C/C=C2\CCC[C@]3(C)[C@@H](CCCCC(C)(C)O)CC[C@@H]23)C[C@H]1O	5.3 mg/dL	7.8	4.9 mg/dL	7.4	5.1 mg/dL	0.35	10.2	4.6 mg/dL	8.8	5.6	4.3 mg/dL
					C=C1[C@H](O)CC(=C/C=C2\CCC[C@]3(C)[C@@H]([C@@H](C)CCCC(C)(C)O)CC[C@@H]23)C[C@H]1O [DP001]			11.1 mg/dL	11.4			10.9	9.3 mg/dL		12.3	8.4 mg/dL
10.00	0.2	10.22	1	9.52	C=C1[C@H](O)CC(=C/C=C2\CCC[C@@H]3[C@@H](CCCCC(C)(C)O)CC[C@@H]23)C[C@H]1O	6.1 mg/dL	11.4		2.3	6.5 mg/dL	0.15		4.3 mg/dL	7.5	7.2	4 mg/dL
					C=C1/C(=C\C=C2/CCC[C@]3(C)[C@@H]([C@H](C)CCCC(C)(C)O)CC[C@@H]23)C[C@@H](O)C[C@@H]1O [CALCITRIOL]	6.9 mg/dL		5.3 mg/dL					5 mg/dL			4.6 mg/dL
